According to ChEMBL document CHEMBL4433210, “Synthesis and Evaluation of Bifunctional Aminothiazoles as Antiretrovirals Targeting the HIV-1 Nucleocapsid Protein” (ACS Med Chem Lett, 2019):
Activity calls are given as the source filed them.

Experiments:
[1] = test system: Human immunodeficiency virus 1; test: (§1) Antiviral activity against wild-type HIV1 NL4-3 infected in human TZM-bl cells infected with supernatants from virus-infected human HeLa P4.R5MAGI cells treated with compound for 72 hrs assessed as reduction in viral replication after 48 hrs by bright Glo-luciferase reporter gene assay; assay type: functional, organism-based; details: Human immunodeficiency virus 1, NL4-3
[2] = Inhibition of synthesized Nucleocapsid protein (11 to 55 residues) assessed as reduction in NC-induced cTAR DNA destabilization pre-treated with cTAR and Nucleocapsid (11-55) for 15 mins followed by compound addition at 10 uM by spectroflurometry relative to control
Procedure, shortened: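 NC chaperone inhibition assay: fluorescence monitoring of NC-induced destabilization of cTAR DNA labelled with Alexa488 at the 5′ end and Dabcyl quencher at the 3′ end. Compound is tested at 10 μM.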

[3] = test system: Human immunodeficiency virus 1; test: Selectivity ratio of IC50 for HIV1 12229 harboring non-nucleoside reverse transcriptase L100I/K103N/H221Y mutant infected in human MT2 cells to IC50 for HIV1 NL4-3 infected in human MT2 cells; assay type: functional
Procedure, shortened: (§2)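 Fold change is the IC50 against the resistant strain divided by the IC50 against the wild-type NL4–3 reference. Both IC50 values come from the BiCycle assay (MT-2 infection, then TZM-bl readout of progeny virus).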

[4] = test system: Human immunodeficiency virus 1; test: Antiviral activity against wild-type HIV1 NL4-3 infected infected in human MT2 cells assessed as reduction in HIV1 extracellular genomic RNA level at 20 uM and measured after 30 hrs post infection by TaqMan probe based RT-PCR analysis; assay type: functional, organism-based
Procedure, shortened: (§3)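 MT-2 cells were infected with NL4-3 at MOI 0.1 and incubated with test or reference agents at 20, 5 or 1 μM. Real-time PCR measured integrated HIV-1 DNA and intracellular and extracellular genomic HIV-1 RNA at 30 h post-infection. Levels are expressed as a percentage of the no-drug control culture.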

[5] = test system: Human immunodeficiency virus 1; test: as §1, with “against” for “against wild-type”, “7400 harboring nucleoside reverse transcriptase M41L/D67N/M184V/L210W/T215Y mutant” for “NL4-3”, “MT2” for “HeLa P4.R5MAGI”; assay type: functional, organism-based; details: Human immunodeficiency virus 1, 7400
Procedure, shortened: (§4)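 BiCycle assay: MT-2 cells infected with a drug-resistant HIV-1 strain in the presence of compound dilutions. Virus produced in this first round is then measured by infecting TZM-bl cells. The readout is IC50.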

[6] = test system: Human immunodeficiency virus 1; test: Selectivity ratio of IC50 for HIV1 7401 harboring nucleoside reverse transcriptase M41L/E44D/D67N/T69D/M184V/L210W/T215Y mutant infected in human MT2 cells to IC50 for HIV1 NL4-3 infected in human MT2 cells; assay type: functional; procedure, shortened: as §2
[7] = test system: Human immunodeficiency virus 1; test: as §1, with “against” for “against wild-type”, “12231 harboring non-nucleoside reverse transcriptase 103N/179F/181C mutant” for “NL4-3”, “MT2” for “HeLa P4.R5MAGI”; assay type: functional, organism-based; details: Human immunodeficiency virus 1, 12231; procedure, shortened: as §4
[8] = test system: Human immunodeficiency virus 1; test: Selectivity ratio of IC50 for HIV1 12231 harboring non-nucleoside reverse transcriptase 103N/179F/181C mutant infected in human MT2 cells to IC50 for HIV1 NL4-3 infected in human MT2 cells; assay type: functional; procedure, shortened: as §2
[9] = test system: Human immunodeficiency virus 1; test: as §1, with “against” for “against wild-type”, “12465 harboring protease M46I/I54V/Q58E/T74P/V82L/L90M mutant” for “NL4-3”, “MT2” for “HeLa P4.R5MAGI”; assay type: functional, organism-based; details: Human immunodeficiency virus 1, 12465; procedure, shortened: as §4
[10] = test system: Human immunodeficiency virus 1; test: Antiviral activity against wild-type HIV1 NL4-3 infected in human TZM-bl cells treated with compound assessed as reduction in viral replication after 48 hrs by bright Glo-luciferase reporter gene assay based monocycle assay; details: Human immunodeficiency virus 1, NL4-3
[11] = test system: Human immunodeficiency virus 1; test: Selectivity ratio of IC50 for HIV1 11808 harboring protease L10F/K20T/V32I/L33F/I54V/G73S/I84V/L89V/L90M mutant infected in human MT2 cells to IC50 for HIV1 NL4-3 infected in human MT2 cells; assay type: functional; procedure, shortened: as §2
[12] = test system: Human immunodeficiency virus 1; test: Antiviral activity against wild-type HIV1 NL4-3 infected infected in human MT2 cells assessed as reduction in HIV1 integrated DNA at 20 uM and measured after 30 hrs post infection by Alu-LTR PCR protocol based method; assay type: functional, organism-based; procedure, shortened: as §3
[13] = test system: Human immunodeficiency virus 1; test: Selectivity ratio of IC50 for HIV1 11845 harboring integrase 140S/148H double mutant mutant infected in human MT2 cells to IC50 for HIV1 NL4-3 infected in human MT2 cells; assay type: functional; procedure, shortened: as §2
[14] = test system: Human immunodeficiency virus 1; test: Antiviral activity against wild type HIV1 NL4-3 infected in human TZM-bl cells assessed as reduction in viral replication after 48 hrs by bright Glo-luciferase reporter gene assay based BiCycle assay; assay type: functional, organism-based; details: Human immunodeficiency virus 1, NL4-3, TZM-bl
Procedure, shortened: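 BiCycle format: MT-2 cells infected with wild-type NL4-3 in the presence of compound dilutions. Virus produced in this first round was then quantified by infecting TZM-bl cells. IC50 was derived from the dose-response data.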

[15] = test system: Human immunodeficiency virus 1; test: as §1, with “against” for “against wild-type”, “11845 harboring integrase 140S/148H double mutant” for “NL4-3”, “MT2” for “HeLa P4.R5MAGI”; assay type: functional, organism-based; details: Human immunodeficiency virus 1, 11845; procedure, shortened: as §4
[16] = test system: Human immunodeficiency virus 1; test: as §1, with “against” for “against wild-type”, “11808 harboring protease L10F/K20T/V32I/L33F/I54V/G73S/I84V/L89V/L90M mutant” for “NL4-3”, “MT2” for “HeLa P4.R5MAGI”; assay type: functional, organism-based; details: Human immunodeficiency virus 1, 11808; procedure, shortened: as §4
[17] = test system: Human immunodeficiency virus 1; test: as §1, with “against” for “against wild-type”, “7401 harboring nucleoside reverse transcriptase M41L/E44D/D67N/T69D/M184V/L210W/T215Y mutant” for “NL4-3”, “MT2” for “HeLa P4.R5MAGI”; assay type: functional, organism-based; details: Human immunodeficiency virus 1, 7401; procedure, shortened: as §4
[18] = test system: Human immunodeficiency virus 1; test: Selectivity ratio of IC50 for HIV1 7400 harboring nucleoside reverse transcriptase M41L/D67N/M184V/L210W/T215Y mutant infected in human MT2 cells to IC50 for HIV1 NL4-3 infected in human MT2 cells; assay type: functional; procedure, shortened: as §2
[19] = Cytotoxicity against human PBMC cells assessed as reduction in cell viability after 7 days by MTS assay; assay type: cell-based; details: read-out: TD50
Procedure, shortened: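 Cytotoxicity in peripheral blood mononuclear cells by MTS assay, giving TD50. Only compounds that met the BiCycle IC50 ≤ 5 μM criterion and were positive in the NC inhibition assay were tested.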

[20] = test system: Human immunodeficiency virus 1; test: Selectivity ratio of IC50 for HIV1 12465 harboring protease M46I/I54V/Q58E/T74P/V82L/L90M mutant infected in human MT2 cells to IC50 for HIV1 NL4-3 infected in human MT2 cells; assay type: functional; procedure, shortened: as §2
[21] = test system: Human immunodeficiency virus 1; test: Antiviral activity against wild-type HIV1 NL4-3 infected infected in human MT2 cells assessed as reduction in extracellular RNA at 20 uM and measured after 30 hrs post infection by Alu-LTR PCR protocol based method; assay type: functional, organism-based; procedure, shortened: as §3
[22] = test system: Human immunodeficiency virus 1; test: Antiviral activity against wild-type HIV1 NL4-3 infected infected in human MT2 cells assessed as reduction in intracellular RNA at 20 uM and measured after 30 hrs post infection by Alu-LTR PCR protocol based method; assay type: functional, organism-based; procedure, shortened: as §3
[23] = test system: Human immunodeficiency virus 1; test: as §1, with “against” for “against wild-type”, “12229 harboring non-nucleoside reverse transcriptase L100I/K103N/H221Y mutant” for “NL4-3”, “MT2” for “HeLa P4.R5MAGI”; assay type: functional, organism-based; details: Human immunodeficiency virus 1, 12229; procedure, shortened: as §4
[24] = test system: Human immunodeficiency virus 1; test: Antiviral activity against wild-type HIV1 NL4-3 infected infected in human MT2 cells assessed as reduction in HIV1 intracellular genomic RNA level at 20 uM and measured after 30 hrs post infection by TaqMan probe based RT-PCR analysis; assay type: functional, organism-based; procedure, shortened: as §3
[25] = Selectivity index, ratio of TD50 for cytotoxicity aginst human PBMC cells to IC50 for antiviral activity against wild type HIV1 NL4-3 infected in human TZM-bl cells assessed as reduction in viral replication after 48 hrs by bright Glo-luciferase reporter gene assay based BiCycle assay; assay type: toxicity, cell-based; details: read-out: Selectivity Index
Procedure, shortened: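 SI calculated as TD50 from the PBMC MTS assay divided by IC50 from the BiCycle antiviral assay (MT-2 infection followed by TZM-bl read-out).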

[26] = test system: Human immunodeficiency virus 1; test: Antiviral activity against wild-type HIV1 NL4-3 infected infected in human MT2 cells assessed as reduction in HIV1 integrated DNA at 5 uM and measured after 30 hrs post infection by Alu-LTR PCR protocol based method; assay type: functional, organism-based; procedure, shortened: as §3
[27] = test system: Human immunodeficiency virus 1; test: Antiviral activity against wild-type HIV1 NL4-3 infected infected in human MT2 cells assessed as reduction in HIV1 intracellular genomic RNA level at 5 uM and measured after 30 hrs post infection by TaqMan probe based RT-PCR analysis; assay type: functional, organism-based; procedure, shortened: as §3
[28] = test system: Human immunodeficiency virus 1; test: Antiviral activity against wild-type HIV1 NL4-3 infected infected in human MT2 cells assessed as reduction in HIV1 extracellular genomic RNA level at 5 uM and measured after 30 hrs post infection by TaqMan probe based RT-PCR analysis; assay type: functional, organism-based; procedure, shortened: as §3
[29] = test system: Human immunodeficiency virus 1; test: Antiviral activity against wild-type HIV1 NL4-3 infected infected in human MT2 cells assessed as reduction in extracellular RNA at 5 uM and measured after 30 hrs post infection by Alu-LTR PCR protocol based method; assay type: functional, organism-based; procedure, shortened: as §3
[30] = test system: Human immunodeficiency virus 1; test: Antiviral activity against wild-type HIV1 NL4-3 infected infected in human MT2 cells assessed as reduction in intracellular RNA at 1 uM and measured after 30 hrs post infection by Alu-LTR PCR protocol based method; assay type: functional, organism-based; procedure, shortened: as §3
[31] = test system: Human immunodeficiency virus 1; test: Antiviral activity against wild-type HIV1 NL4-3 infected infected in human MT2 cells assessed as reduction in extracellular RNA at 1 uM and measured after 30 hrs post infection by Alu-LTR PCR protocol based method; assay type: functional, organism-based; procedure, shortened: as §3

Compound | inhibition [2] | Ratio IC50 [3] | IC50 [5] | Ratio IC50 [6] | IC50 [7] | Ratio IC50 [8] | IC50 [9] | IC50 [10] | Ratio IC50 [11] | Ratio IC50 [13] | IC50 [14] | IC50 [15] | IC50 [16] | IC50 [17] | Ratio IC50 [18] | CC50 at 168 h [19] | Ratio IC50 [20] | IC50 [23] | selectivity ratio at 48 h [25] | other results
Nc1nc(-c2ccccc2OCc2ccc(C(=O)O)cc2)cs1 | 6% |  |  |  |  |  |  |  |  |  |  |  |  |  |  |  |  |  |  | IC50 [1]: 95000 nM
Nc1nc(-c2ccc(OCc3cccc(C(=O)NCCNC(=O)c4ccc(COc5ccc(Cl)cc5-c5csc(N)n5)cc4)c3)cc2)cs1.O=C(O)C(F)(F)F.O=C(O)C(F)(F)F | 20% | 1.2 | 700 nM | 1.8 | 6000 nM | 7.5 | 1600 nM | > 50000 nM | 0.7 | 2.7 | 800 nM | 2200 nM | 600 nM | 1400 nM | 0.9 | > 50000 nM | 2 | 1000 nM | > 63 | Activity [4]: inactive; Activity [12]: inactive; Activity [21]: Active; Activity [22]: inactive; Activity [24]: inactive
Nc1nc(CCOC(=O)c2ccc(COc3ccccc3-c3csc(N)n3)cc2)cs1.O=C(O)C(F)(F)F.O=C(O)C(F)(F)F | 18% | 1 | 100 nM | 1.5 | 700 nM | 2.2 | 400 nM | 1200 nM | 3.6 | 2.3 | 300 nM | 700 nM | 1100 nM | 500 nM | 0.4 | 16000 nM | 1.2 | 300 nM | 53 | Activity [26]: inactive; Activity [27]: Active; Activity [28]: Active; Activity [29]: Active
CC(C)CN(C[C@@H](O)[C@H](Cc1ccccc1)NC(=O)O[C@H]1CO[C@H]2OCC[C@H]21)S(=O)(=O)c1ccc(N)cc1 |  |  |  |  |  |  |  |  |  |  |  |  |  |  |  |  |  |  |  | Activity [30]: inactive; Activity [31]: Active
